In ChEMBL document CHEMBL1955770, “Inhibition of S/G2 phase CDK4 reduces mitotic fidelity” (J Biol Chem, 2006):
The source made the active and inactive calls. The rule behind the calls is not given here.

Experiments:
HeLa [1] = assay: Effect on aurora B protein expression in human HeLa cells at 2 uM measured 14 hr post thymidine-synchrony release by immunoblot analysis; format: functional, cell-based
In short: (§1)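 Synchronized HeLa cells given 2 μM CDK4 inhibitor in early S phase and harvested at set times post-release. Lysed in supplemented NETN buffer on ice for 20 min. Lysates run on SDS-PAGE and immunoblotted for survivin, borealin and other chromosomal passenger proteins, with ECL detection. Cyclin D3 served as loading control.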

[2] = biological target: Cyclin-dependent kinase 2/cyclin E1 (Homo sapiens, UniProt P24941); assay: Inhibition of human CDK2-GST-tagged cyclin E using his-tagged Rb as substrate after 30 mins by scintillation counting method; format: protein-complex assay
HeLa [3] = assay: Cell cycle arrest in human HeLa cells assessed as accumulation at S phase at 2 uM treated 4 hr and measured 10 hr post double thymidine-synchrony release using propidium iodide staining by FACS analysis (reference value: 1 %); format: functional
In short: (§2)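 Cells harvested at set times post-release, fixed in 70% ethanol, stained with 5 μg/ml propidium iodide plus 0.5 mg/ml RNase A, and analysed by flow cytometry. Cell-cycle phase fractions calculated by ModFit.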

SW480 = assay: Toxicity in human SW480 cells at 8 uM by MTT assay; format: cell-based; conditions: sw480, 8 µM
COLO 205 = assay: Toxicity in human COLO205 cells at 8 uM by MTT assay; format: cell-based; conditions: colo 205, 8 µM
HeLa [4] = assay: Cell cycle arrest in human HeLa cells assessed as accumulation at G2/M phase at 2 uM treated 6 hr and measured 12 hr post double thymidine-synchrony release using propidium iodide staining by FACS analysis (reference value: 17 %); format: functional; in short: as §2
HeLa [5] = assay: Cell cycle arrest in Rb-deficient human HeLa cells assessed as accumulation at sub-diploid phase at 2 uM after 24 hrs by FACS analysis; format: functional
In short: (§3)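 Ethanol-fixed cells stained with propidium iodide/RNase A, DNA content read by FACS, phase and sub-diploid fractions calculated with ModFit.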

HeLa [6] = assay: Decrease in survivin mRNA expression in human HeLa cells at 2 uM measured 8 to 14 hr post thymidine-synchrony release by RT-PCR analysis; format: functional, cell-based
In short: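 Survivin mRNA measured by real-time Taqman RT-PCR on TRIzol-extracted RNA from synchronized, treated HeLa samples, with β-actin as reference. Reaction used 600 nM each primer and 200 nM probe. Cycling: 50 °C for 2 min, 95 °C for 10 min, then 40 cycles of 95 °C for 15 s and 60 °C for 1 min. Values are the average of triplicate determinations.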

MDA-MB-435 = assay: Toxicity in human MDA-MB-435 cells at IC50 after 3 days by MTT assay; format: cell-based; conditions: mda-mb-435, 72 h
HeLa [7] = assay: Cell cycle arrest in human HeLa cells assessed as time delay in progression through G2/M phase at 2 uM treated at 4 hr post double thymidine-synchrony release using propidium iodide staining by FACS analysis; format: functional; in short: as §2
[8] = biological target: Tyrosine-protein kinase Lck (Homo sapiens, UniProt P06239); assay: Inhibition of Lck using fluorescent substrate by IMAP assay
In short: (§4)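 Run in-house using IMAP: phosphorylated fluorescent peptide substrate binds preferentially to immobilized metal beads, which quantifies kinase activity. ATP at 3× the Km of each enzyme.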

HeLa [9] = assay: Cell cycle arrest at G2 phase in human HeLa cells assessed as delay in entry into mitosis at 2 uM treated 1 hr after double thymidine-synchrony release by MPM-2-based FACS analysis (reference value: 8 hrs); format: functional
[10] = biological target: Mitogen-activated protein kinase 3 (Homo sapiens, UniProt P27361); assay: Inhibition of ERK1 using fluorescent substrate by IMAP assay; in short: as §4
HeLa [11] = assay: Cell cycle arrest in human HeLa cells assessed as time delay in progression through G2/M phase at 4 uM treated within 4 hr post double thymidine-synchrony release using propidium iodide staining by FACS analysis; format: functional; in short: as §2
HeLa [12] = assay: Cell cycle arrest at G2 phase in human HeLa cells assessed as increase in Wee1 level at 2 uM treated at early S phase measured after 8-14 hr post-synchrony release by immunoblot method; format: functional, cell-based
HeLa [13] = assay: Cell cycle arrest in human HeLa cells assessed as accumulation at G1 phase at 2 uM treated 6 hr and measured 12 hr post double thymidine-synchrony release using propidium iodide staining by FACS analysis (reference value: 81 %); format: functional
[14] = Inhibition of JNK using fluorescent substrate by IMAP assay; in short: as §4
HeLa [15] = assay: Induction of abberent mitosis in human HeLa cells expressing GFP-H2B assessed as normal survivin staining cells at 2 uM by immunofluorescence method (reference value: 7%); format: functional
HeLa [16] = assay: Cell cycle arrest at G2 phase in human HeLa cells at 2 uM treated 8 hr and measured 12 hr post-synchrony release using Propidium iodide staining by FACS analysis in presence of ATM/ATR signaling inhibitor caffiene; format: functional, cell-based
HeLa [17] = assay: Cell cycle arrest in Rb-deficient human HeLa cells assessed as accumulation at S phase at 2 uM after 24 hrs by FACS analysis; format: functional; in short: as §3
RKO = assay: Toxicity in human RKO cells at 8 uM by MTT assay; format: cell-based
HeLa [18] = assay: Decrease in survivin protein expression in human HeLa cells at 2 uM measured 14 hr post thymidine-synchrony release by immunoblot analysis; format: functional, cell-based; in short: as §1
HeLa [19] = assay: Cell cycle arrest in human HeLa cells assessed as accumulation at G2/M phase at 2 uM treated 2 hr and measured 12 hr post double thymidine-synchrony release using propidium iodide staining by FACS analysis (reference value: 17 %); format: functional; in short: as §2
HeLa [20] = assay: Cell cycle arrest at G2 phase in human HeLa cells assessed as effect on cyclin A accumulation at 2 uM treated at early S phase measured after 6-14 hr post thymidine-synchrony release by immunoblot method; format: functional, cell-based
[21] = Cell cycle arrest in human SK-MEL-13 cells assessed as accumulation at S phase at 2 uM treated 1 hr and measured 12 hr post double hydroxyurea-synchrony release using propidium iodide staining by FACS analysis (reference value: 10 %); format: functional, cell-based
In short: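 SK-Mel-13 cells synchronized with 2 mM hydroxyurea, then treated with 2 μM CDK4 inhibitor or left untreated 1 h after release. Harvested at indicated times post-release, ethanol-fixed, propidium iodide/RNase stained, and DNA content read by FACS. Proportions of G1, S and G2/M cells derived with ModFit.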

HeLa [22] = assay: Cell cycle arrest in human HeLa cells assessed as accumulation at G1 phase at 2 uM treated 6 hr and measured 8 hr post double thymidine-synchrony release using propidium iodide staining by FACS analysis (reference value: 6 %); format: functional
[23] = Cell cycle arrest in Rb-competent human SK-MEL-13 cells assessed as accumulation at G1 phase at 2 uM after 24 hrs by FACS analysis; format: functional; in short: as §3
MDA-MB-453 = assay: Toxicity in human MDA-MB-453 cells at IC50 after 3 days by MTT assay; format: cell-based; conditions: mda-mb-453, 72 h
HeLa [24] = assay: Cell cycle arrest in human HeLa cells assessed as accumulation at G1 phase at 2 uM treated 4 hr and measured 10 hr post double thymidine-synchrony release using propidium iodide staining by FACS analysis (reference value: 68 %); format: functional
[25] = Cell cycle arrest in Rb-competent human SK-MEL-13 cells assessed as accumulation at G2/M phase at 2 uM after 24 hrs by FACS analysis; format: functional; in short: as §3

Sequence of Tyrosine-protein kinase Lck (P06239 whole entry): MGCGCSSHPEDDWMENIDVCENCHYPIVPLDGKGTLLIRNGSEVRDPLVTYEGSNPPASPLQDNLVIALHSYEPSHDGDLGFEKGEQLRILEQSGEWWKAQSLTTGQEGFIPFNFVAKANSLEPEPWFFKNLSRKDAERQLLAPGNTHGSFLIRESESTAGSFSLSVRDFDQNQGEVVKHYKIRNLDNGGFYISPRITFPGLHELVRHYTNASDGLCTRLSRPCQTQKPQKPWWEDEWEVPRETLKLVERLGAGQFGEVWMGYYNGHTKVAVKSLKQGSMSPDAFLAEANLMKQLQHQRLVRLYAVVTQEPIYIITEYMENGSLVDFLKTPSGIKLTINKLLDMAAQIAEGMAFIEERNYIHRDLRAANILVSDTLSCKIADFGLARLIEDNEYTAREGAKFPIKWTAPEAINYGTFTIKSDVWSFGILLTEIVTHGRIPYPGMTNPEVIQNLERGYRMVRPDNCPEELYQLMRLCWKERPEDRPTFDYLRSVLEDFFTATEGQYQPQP
Sequence of Mitogen-activated protein kinase 3 (P27361 whole entry): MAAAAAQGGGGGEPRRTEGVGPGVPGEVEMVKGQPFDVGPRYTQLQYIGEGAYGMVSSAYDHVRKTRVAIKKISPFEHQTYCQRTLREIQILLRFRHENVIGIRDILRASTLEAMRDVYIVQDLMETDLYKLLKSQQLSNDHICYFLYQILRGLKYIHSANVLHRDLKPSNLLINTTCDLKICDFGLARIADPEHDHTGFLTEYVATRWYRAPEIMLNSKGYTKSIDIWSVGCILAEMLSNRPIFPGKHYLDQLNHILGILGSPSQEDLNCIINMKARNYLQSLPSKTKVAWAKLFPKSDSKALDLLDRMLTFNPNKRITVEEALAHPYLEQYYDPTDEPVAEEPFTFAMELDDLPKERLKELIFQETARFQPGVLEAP

| IC50 [2] | IC50 [8] | IC50 [10] | IC50 [14] | Structure (SMILES) | Activity (HeLa [1]) | Activity (HeLa [3]) | Activity (SW480) | Activity (COLO 205) | Activity (HeLa [4]) | Activity (HeLa [5]) | Activity (HeLa [6]) | Activity (MDA-MB-435) | Time (HeLa [7]) | Time (HeLa [9]) | Time (HeLa [11]) | Activity (HeLa [12]) | Activity (HeLa [13]) | Activity (HeLa [15]) | Activity (HeLa [16]) | Activity (HeLa [17]) | also measured |
| --- | --- | --- | --- | --- | --- | --- | --- | --- | --- | --- | --- | --- | --- | --- | --- | --- | --- | --- | --- | --- | --- |
| 4.14 µM | > 100 µM | > 100 µM | > 50 µM | COc1cccc(C(=O)c2sc(Nc3ccc(N4CCN(C(C)C)CC4)cc3)nc2N)c1 | inactive | 0% | Toxic | Toxic | 25% | 10% | Active | Toxic | 2 h | 12 h | >4 h | Active | 73% | 23% | Active | 27% | Activity (RKO): Toxic; Activity (HeLa [18]): Active; Activity (HeLa [19]): 88%; Activity (HeLa [20]): inactive; Activity [21]: 10%; Activity (HeLa [22]): 7%; Activity [23]: 65%; Activity (MDA-MB-453): Toxic; Activity (HeLa [24]): 12%; Activity [25]: 19% |
| 2.36 µM | > 100 µM | > 100 µM | > 50 µM | CN1CCN(c2ccc(Nc3nc(N)c(C(=O)c4ccc5c(c4)OCCO5)s3)cc2)CC1 | inactive | 0% | Toxic | Toxic | 25% | 10% | Active | Toxic | 2 h | 12 h | >4 h | Active | 73% | 23% | Active | 27% | Activity (RKO): Toxic; Activity (HeLa [18]): Active; Activity (HeLa [19]): 88%; Activity (HeLa [20]): inactive; Activity [21]: 10%; Activity (HeLa [22]): 7%; Activity [23]: 65%; Activity (MDA-MB-453): Toxic; Activity (HeLa [24]): 12%; Activity [25]: 19% |
